Columns and labels:
[1] = molecular target: T1, Voltage-gated inwardly rectifying potassium channel KCNH2 (Homo sapiens, UniProt Q12809); assay: Displacement of [35S]MK-499 from human ERG
Homo sapiens [2] = species on record: Homo sapiens; assay: Selectivity ratio of IC50 for human ERG to IC50 for ROMK (unknown origin)
[3] = Dose normalized AUC in rat at 1 mg/kg, po; type: ADME, organism-based; conditions: in vivo
[4] = Clearance in rat at 0.5 mg/kg, iv or 1 mg/kg, po; type: ADME, organism-based; conditions: in vivo
Rattus norvegicus [5] = assay: Natriuretic activity in Sprague-Dawley rat at 1 mg/kg via oral gavage administered 30 mins prior to void induction by loading saline measured upto 4 hrs relative to vehicle treated control; type: functional
Procedure, shortened: (§1)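 Acute rat diuresis model in male-unspecified Sprague-Dawley rats, single oral dose, urine collected over 4 h. Urine volume, sodium excretion and potassium excretion expressed as fold increase over vehicle-treated controls; n = 5 per group; significance tested against vehicle.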

Rattus norvegicus [6] = assay: Natriuretic activity in Sprague-Dawley rat at 0.3 mg/kg via oral gavage administered 30 mins prior to void induction by loading saline measured upto 4 hrs relative to vehicle treated control; type: functional; procedure, shortened: as §1
Rattus norvegicus [7] = assay: Diuretic activity in Sprague-Dawley rat at 3 mg/kg via oral gavage administered 30 mins prior to void induction by loading saline measured upto 4 hrs relative to vehicle treated control; type: functional
Procedure, shortened: (§2)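 Acute 4 h study in Sprague-Dawley rats after oral dosing, n = 5 per group. Urine volume and sodium and potassium excretion were expressed as fold increase over vehicle-treated animals. Significance was tested versus vehicle (p < 0.05 or p < 0.01).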

Rattus norvegicus [8] = assay: Natriuretic activity in Sprague-Dawley rat at 3 mg/kg via oral gavage administered 30 mins prior to void induction by loading saline measured upto 4 hrs relative to vehicle treated control; type: functional
Procedure, shortened: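 Acute 4 h diuresis/natriuresis study in SD rats given a single oral dose, n = 5 per group. Urinary sodium output is expressed as fold increase over vehicle-treated animals, with significance tested against vehicle.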

Rattus norvegicus [9] = assay: Diuretic activity in Sprague-Dawley rat at 0.3 mg/kg via oral gavage administered 30 mins prior to void induction by loading saline measured upto 4 hrs relative to vehicle treated control; type: functional; procedure, shortened: as §1
Rattus norvegicus [10] = assay: Kaliuretic activity in Sprague-Dawley rat at 1 mg/kg via oral gavage administered 30 mins prior to void induction by loading saline measured upto 4 hrs relative to vehicle treated control; type: functional; procedure, shortened: as §1
[11] = Oral bioavailability in rat at 1 mg/kg; type: ADME, organism-based; conditions: in vivo
[12] = Volume of distribution at steady state in rat at 0.5 mg/kg, iv or 1 mg/kg, po; type: ADME, organism-based; conditions: in vivo, read-out: Vdss
Rattus norvegicus [13] = assay: Kaliuretic activity in Sprague-Dawley rat at 0.3 mg/kg via oral gavage administered 30 mins prior to void induction by loading saline measured upto 4 hrs relative to vehicle treated control; type: functional; procedure, shortened: as §1
Rattus norvegicus [14] = assay: Diuretic activity in Sprague-Dawley rat at 1 mg/kg via oral gavage administered 30 mins prior to void induction by loading saline measured upto 4 hrs relative to vehicle treated control; type: functional; procedure, shortened: as §1
Rattus norvegicus [15] = assay: Kaliuretic activity in Sprague-Dawley rat at 3 mg/kg via oral gavage administered 30 mins prior to void induction by loading saline measured upto 4 hrs relative to vehicle treated control; type: functional; procedure, shortened: as §1
[16] = Half life in rat at 0.5 mg/kg, iv or 1 mg/kg, po; type: ADME, organism-based; conditions: in vivo
[17] = molecular target: T1, Voltage-gated inwardly rectifying potassium channel KCNH2; assay: Inhibition of human ERG after 6 mins by electrophysiological assay
Rattus norvegicus [18] = assay: Antihypertensive activity in spontaneously hypertensive rat assessed as reduction in systolic blood pressure at 25 mg/kg via oral gavage qd administered for 4 days measured on day 4 by telemetry (reference value: 2.5 +/- 2.2 mmHg); type: functional
Rattus norvegicus [19] = assay: Kaliuretic activity in Sprague-Dawley rat administered via oral gavage 30 mins prior to void induction by loading saline measured upto 4 hrs relative to vehicle treated control; type: functional; procedure, shortened: as §2
[20] = molecular target: T2, ATP-sensitive inward rectifier potassium channel 1 (Homo sapiens, UniProt P48048); assay: Inhibition of ROMK (unknown origin) after 30 mins by 86Rb+ efflux assay
T2 sequence (P48048 whole entry): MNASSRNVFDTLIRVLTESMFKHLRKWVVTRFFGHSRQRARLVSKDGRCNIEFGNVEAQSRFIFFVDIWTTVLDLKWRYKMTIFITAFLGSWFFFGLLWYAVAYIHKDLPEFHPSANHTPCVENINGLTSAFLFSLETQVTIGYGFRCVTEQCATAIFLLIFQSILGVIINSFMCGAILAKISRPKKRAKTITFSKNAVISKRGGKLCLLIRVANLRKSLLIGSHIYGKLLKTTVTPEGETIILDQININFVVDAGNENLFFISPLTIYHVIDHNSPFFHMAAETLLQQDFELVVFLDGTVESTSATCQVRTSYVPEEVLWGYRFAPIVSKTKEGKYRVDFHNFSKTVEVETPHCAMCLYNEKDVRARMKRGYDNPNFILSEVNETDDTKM

[21] = molecular target: T2, ATP-sensitive inward rectifier potassium channel 1; assay: Inhibition of ROMK (unknown origin) expressed in CHO cells after 6 mins by electrophysiological assay; type: cell-based
Homo sapiens [22] = species on record: Homo sapiens; assay: Selectivity ratio of IC50 for human ERG to IC50 for ROMK (unknown origin) expressed in CHO cells by electrophysiological assay; type: cell-based
Procedure, shortened: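 Both channels were tested in electrophysiology (EP) assays. The ratio is the hERG EP IC50 divided by the ROMK EP IC50.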

Rattus norvegicus [23] = assay: Diuretic activity in Sprague-Dawley rat at 10 mg/kg via oral gavage administered 30 mins prior to void induction by loading saline measured upto 4 hrs relative to vehicle treated control; type: functional; procedure, shortened: as §2
Rattus norvegicus [24] = assay: Natriuretic activity in Sprague-Dawley rat at 10 mg/kg via oral gavage administered 30 mins prior to void induction by loading saline measured upto 4 hrs relative to vehicle treated control; type: functional; procedure, shortened: as §2
[25] = Clearance in rat at 1 mg/kg, iv or 2 mg/kg, po; type: ADME, organism-based; conditions: in vivo
Procedure, shortened: (§3)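 Rats dosed once at 1 mg/kg IV and, separately, 2 mg/kg PO, with n = 3. Derived parameters were plasma clearance, Vdss, dose-normalized oral AUC (μM·h·kg/mg), half-life, and oral bioavailability (F%).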

[26] = Dose normalized AUC in rat at 2 mg/kg, po; type: ADME, organism-based; conditions: in vivo; procedure, shortened: as §3
[27] = Volume of distribution at steady state in rat at 1 mg/kg, iv or 2 mg/kg, po; type: ADME, organism-based; conditions: in vivo, read-out: Vdss; procedure, shortened: as §3
[28] = Oral bioavailability in rat at 2 mg/kg; type: ADME, organism-based; conditions: in vivo; procedure, shortened: as §3
[29] = Half life in rat at 1 mg/kg, iv or 2 mg/kg, po; type: ADME, organism-based; conditions: in vivo; procedure, shortened: as §3

T1 sequence (Q12809 whole entry): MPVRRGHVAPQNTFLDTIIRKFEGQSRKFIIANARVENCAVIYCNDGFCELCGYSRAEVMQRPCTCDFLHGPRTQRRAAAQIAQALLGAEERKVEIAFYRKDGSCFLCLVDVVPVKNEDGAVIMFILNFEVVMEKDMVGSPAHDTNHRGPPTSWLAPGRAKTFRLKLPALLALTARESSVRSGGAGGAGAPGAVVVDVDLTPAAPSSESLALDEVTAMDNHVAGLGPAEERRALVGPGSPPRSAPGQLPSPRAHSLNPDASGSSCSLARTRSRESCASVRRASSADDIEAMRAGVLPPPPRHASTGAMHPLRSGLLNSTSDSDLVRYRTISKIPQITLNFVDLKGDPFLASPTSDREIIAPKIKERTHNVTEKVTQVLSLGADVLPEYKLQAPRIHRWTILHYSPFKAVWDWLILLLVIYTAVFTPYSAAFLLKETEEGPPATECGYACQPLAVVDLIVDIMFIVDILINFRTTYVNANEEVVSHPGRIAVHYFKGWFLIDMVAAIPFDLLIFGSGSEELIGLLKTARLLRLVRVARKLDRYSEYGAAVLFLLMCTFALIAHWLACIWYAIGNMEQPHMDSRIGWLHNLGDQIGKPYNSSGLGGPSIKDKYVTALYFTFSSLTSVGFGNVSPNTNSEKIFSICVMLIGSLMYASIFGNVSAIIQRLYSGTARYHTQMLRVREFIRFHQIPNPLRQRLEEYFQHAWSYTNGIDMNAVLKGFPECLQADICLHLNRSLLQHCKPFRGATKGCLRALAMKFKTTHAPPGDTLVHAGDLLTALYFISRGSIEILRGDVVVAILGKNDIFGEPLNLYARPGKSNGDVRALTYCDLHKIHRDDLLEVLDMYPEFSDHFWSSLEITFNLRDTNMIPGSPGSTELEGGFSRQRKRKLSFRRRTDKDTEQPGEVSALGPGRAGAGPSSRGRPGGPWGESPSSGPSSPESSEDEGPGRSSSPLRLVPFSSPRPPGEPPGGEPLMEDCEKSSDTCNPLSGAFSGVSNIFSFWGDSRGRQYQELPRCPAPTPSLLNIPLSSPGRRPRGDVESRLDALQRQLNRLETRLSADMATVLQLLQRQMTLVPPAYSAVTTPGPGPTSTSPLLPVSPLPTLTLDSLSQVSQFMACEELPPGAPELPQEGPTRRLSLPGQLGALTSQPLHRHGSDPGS

`Cc1c(CCN2CCN(CCc3ccc4c(c3C)COC4=O)CC2)ccc2c1COC2=O` showed an IC50 [1] of 3 µM and a Ratio IC50 (Homo sapiens [2]) of 39.
With `Cc1c([C@H](O)CN2CCN(C[C@@H](O)c3ccc4c(c3C)COC4=O)CC2)ccc2c1COC2=O` the AUC/dose [3] was 0.13 µM·kg·h/mg, the clearance [4] was 82 mL/min/kg and the “fold change (FC)” value (Rattus norvegicus [5]) was 1.5. The “fold change (FC)” value (Rattus norvegicus [6]) was 1.4, the IC50 [1] was 47 µM and the “fold change (FC)” value (Rattus norvegicus [7]) was 1.9. The “fold change (FC)” value (Rattus norvegicus [8]) was 2.2, the “fold change (FC)” value (Rattus norvegicus [9]) was 1.3 and the “fold change (FC)” value (Rattus norvegicus [10]) was 1. For the same compound, the bioavailability [11] was 45%, the Vd [12] was 5.8 L/kg and the “fold change (FC)” value (Rattus norvegicus [13]) was 1.1. For the same compound, the “fold change (FC)” value (Rattus norvegicus [14]) was 1.6, the “fold change (FC)” value (Rattus norvegicus [15]) was 0.9 and the half-life [16] was 51.6 min. It also gave an IC50 [17] of 22 µM.
With `NS(=O)(=O)c1cc2c(cc1Cl)NCNS2(=O)=O` [HYDROCHLOROTHIAZIDE] the Activity (Rattus norvegicus [18]) was 15 mmHg and the “fold change (FC)” value (Rattus norvegicus [19]) was 2.
Compound `Cc1c(C(O)CN2CCN(C(=O)Cc3ccc(-n4cnnn4)cc3)CC2)ccc2c1COC2=O` (centres undefined) has an IC50 [1] of 100 µM, an IC50 [20] of 0.51 µM and a Ratio IC50 (Homo sapiens [2]) of 200.
`Cc1c(C(C)CN2CCN(C(=O)Cc3ccc(-n4cnnn4)cc3)CC2)ccc2c1COC2=O` (centres undefined) showed an IC50 [1] of 60 µM, an IC50 [20] of 0.16 µM and a Ratio IC50 (Homo sapiens [2]) of 380.
For `Cc1c([C@H](O)CN2CCN(C[C@H](O)c3ccc4c(c3C)COC4=O)CC2)ccc2c1COC2=O`, the AUC/dose [3] was 0.3 µM·kg·h/mg, the clearance [4] was 54 mL/min/kg and the “fold change (FC)” value (Rattus norvegicus [5]) was 3.7. The IC50 [1] was 100 µM, the “fold change (FC)” value (Rattus norvegicus [7]) was 4.5 and the “fold change (FC)” value (Rattus norvegicus [8]) was 4.1. For the same compound, the “fold change (FC)” value (Rattus norvegicus [10]) was 1.3, the bioavailability [11] was 44% and the Vd [12] was 4.5 L/kg. The “fold change (FC)” value (Rattus norvegicus [14]) was 3.5, the “fold change (FC)” value (Rattus norvegicus [15]) was 1.1 and the half-life [16] was 84 min. For the same compound, the IC50 [17] was greater than 30 µM.
In the case of `Cc1c(CCN2CCN(CC(O)c3ccc4c(c3C)COC4=O)CC2)ccc2c1COC2=O` (centres undefined), the IC50 [20] is reported as 0.034 µM.
With `Cc1c(C(F)CN2CCN(CC(F)c3ccc4c(c3C)COC4=O)CC2)ccc2c1COC2=O` (centres undefined) the IC50 [1] was 40 µM, the IC50 [21] was 0.117 µM and the “fold change (FC)” value (Rattus norvegicus [7]) was 1.6. For the same compound, the “fold change (FC)” value (Rattus norvegicus [8]) was 1.7, the Ratio IC50 (Homo sapiens [22]) was greater than 770 and the “fold change (FC)” value (Rattus norvegicus [23]) was 3. The IC50 [20] was 0.096 µM, the Ratio IC50 (Homo sapiens [2]) was 420 and the “fold change (FC)” value (Rattus norvegicus [24]) was 3. For the same compound, the IC50 [17] was greater than 90 µM.
In the case of `Cc1c(C(O)CN2CCN(CC(O)c3ccc4c(c3C)COC4=O)CC2)ccc2c1COC2=O` (centres undefined), the IC50 [1] is reported as 23 µM, the “fold change (FC)” value (Rattus norvegicus [7]) is reported as 6.7 and the “fold change (FC)” value (Rattus norvegicus [8]) is reported as 9.4. The “fold change (FC)” value (Rattus norvegicus [23]) was 6.8, the “fold change (FC)” value (Rattus norvegicus [24]) was 9.5 and the IC50 [17] was 28 µM.
With `Cc1c(C(F)CN2CCN(C(=O)Cc3ccc(-n4cnnn4)cc3)CC2)ccc2c1COC2=O` (centres undefined) the IC50 [1] was 68 µM, the clearance [25] was 58 mL/min/kg and the AUC/dose [26] was 0.23 µM·h. The Vd [27] was 1.4 L/kg, the IC50 [20] was 0.069 µM and the bioavailability [28] was 36%. It also gave a Ratio IC50 (Homo sapiens [2]) of 1000 and a half-life [29] of 21 min.

From ChEMBL document CHEMBL4425169 (ACS Med Chem Lett, 2016)
